The target in test [1] is Serine/threonine-protein kinase 32B (Homo sapiens) (UniProt Q9NY57). The test is described as follows: Binding affinity to wild-type human full length YANK2 (M1 to S414 residues) expressed in bacterial expression system assessed as residual binding level at 1 uM by Kinomescan method relative to control. The method in brief: (§1)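 KINOMEscan competition binding against 468 purified kinases/mutants, test compound at 1 µM; residual binding relative to control.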

Test [2] has as its target AP2-associated protein kinase 1 (Homo sapiens) (UniProt Q2M2I8). The test is described as follows: Binding affinity to human wild-type AAK1 (G25 to L333 residues) expressed in bacterial expression system assessed as residual binding level at 1 uM by Kinomescan method relative to control. The method in brief:
(§2)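 Single-concentration (1 μM) competition-binding screen run by KINOMEscan against a panel of 468 purified kinases and mutants. The read-out is the relative binding activity of the test compound to each kinase.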

Test [3] concerns the target Citron Rho-interacting kinase (Homo sapiens) (UniProt O14578). The test is described as follows: Binding affinity to wild-type human partial length CIT (M68 to E432 residues) expressed in bacterial expression system assessed as residual binding level at 1 uM by Kinomescan method relative to control. The method in brief:
(§3)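 Kinome-wide competition binding screen against a panel of 468 purified kinases/mutants, with the test compound at a single concentration of 1 μM. Read-out is the relative binding activity of each kinase in the presence of compound.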

Test [4] addresses Bone morphogenetic protein receptor type-1B (Homo sapiens) (UniProt O00238). The test is described as follows: Binding affinity to wild-type human partial length BMPR1B (D178 to L502 residues) expressed in mammalian expression system assessed as residual binding level at 1 uM by Kinomescan method relative to control. Put shortly: (§4)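 Single-concentration KINOMEscan (DiscoverX) binding screen at 1 μM against a panel of 468 purified kinases and mutants. The read-out is binding relative to control.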

Test [5] addresses Serine/threonine-protein kinase TAO1 (Homo sapiens) (UniProt Q7L7X3). The test is described as follows: Binding affinity to wild-type human partial length TAOK1 (M1 to A320 residues) expressed in mammalian expression system assessed as residual binding level at 1 uM by Kinomescan method relative to control.
The target in test [6] is Casein kinase I isoform epsilon (Homo sapiens) (UniProt P49674). The test is described as follows: Binding affinity to wild-type human full length CSNK1E (M1 to K416 residues) expressed in bacterial expression system assessed as residual binding level at 1 uM by Kinomescan method relative to control. The method in brief: as §2
Test [7] concerns the target Phosphatidylinositol 4-phosphate 5-kinase type-1 alpha (Homo sapiens) (UniProt Q99755). The test is described as follows: Binding affinity to wild-type human full length PIP5K1A (M1 to H562 residues) expressed in bacterial expression system assessed as residual binding level at 1 uM by Kinomescan method relative to control. Put shortly: as §4
Test [8] concerns the target Cyclin-dependent kinase 5 (Homo sapiens) (UniProt Q00535). The test is described as follows: Binding affinity to wild-type human full length CDK5 (M1 to P292 residues) expressed in bacterial expression system assessed as residual binding level at 1 uM by Kinomescan method relative to control. The method in brief: as §1
For test [9], the target named is Ephrin type-A receptor 8 (Homo sapiens) (UniProt P29322). The test is described as follows: Binding affinity to wild-type human partial length EPHA8 (Q608 to C920 residues) expressed in bacterial expression system assessed as residual binding level at 1 uM by Kinomescan method relative to control. The method in brief: as §3
In test [10] the target is Receptor-interacting serine/threonine-protein kinase 4 (Homo sapiens) (UniProt P57078). The test is described as follows: Binding affinity to wild-type human partial length RIPK4 (M1 to V303 residues) expressed in mammalian expression system assessed as residual binding level at 1 uM by Kinomescan method relative to control.
Test [11] addresses Receptor tyrosine-protein kinase erbB-4 (Homo sapiens) (UniProt Q15303). The test is described as follows: Binding affinity to wild-type human partial length ERBB4 (L690 to K994 residues) expressed in bacterial expression system assessed as residual binding level at 1 uM by Kinomescan method relative to control.
Test [12] addresses Peripheral plasma membrane protein CASK (Homo sapiens) (UniProt O14936). The test is described as follows: Binding affinity to wild-type human partial length CASK (M1 to H315 residues) expressed in mammalian expression system assessed as residual binding level at 1 uM by Kinomescan method relative to control. The method in brief: as §3
Test [13] addresses Atypical kinase COQ8A, mitochondrial (Homo sapiens) (UniProt Q8NI60). The test is described as follows: Binding affinity to wild-type human full length ADCK3 (M280 to Q647 residues) expressed in bacterial expression system assessed as residual binding level at 1 uM by Kinomescan method relative to control. Put shortly:
as §2

The target in test [14] is Calcium/calmodulin-dependent protein kinase type 1 (Homo sapiens) (UniProt Q14012). The test is described as follows: Binding affinity to wild-type human full length CAMK1 (M1 to L370 residues) expressed in bacterial expression system assessed as residual binding level at 1 uM by Kinomescan method relative to control. Put shortly:
as §2

Test [15] addresses Protein kinase C epsilon type (Homo sapiens) (UniProt Q02156). The test is described as follows: Binding affinity to wild-type human partial length PRKCE (A378 to P737 residues) expressed in mammalian expression system assessed as residual binding level at 1 uM by Kinomescan method relative to control. The method in brief: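 KINOMEscan competition binding against a panel of 468 purified kinases/mutants, compound tested at 1 μM; readout is relative binding activity versus control.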

Test [16] concerns the target SRSF protein kinase 2 (Homo sapiens) (UniProt P78362). The test is described as follows: Binding affinity to wild-type human full length SRPK2 (M1 to S686 residues) expressed in bacterial expression system assessed as residual binding level at 1 uM by Kinomescan method relative to control. Put shortly:
as §4

In test [17] the target is Calcium/calmodulin-dependent protein kinase kinase 2 (Homo sapiens) (UniProt Q96RR4). The test is described as follows: Binding affinity to wild-type human partial length CAMKK2 (D65 to V471 residues) expressed in bacterial expression system assessed as residual binding level at 1 uM by Kinomescan method relative to control. Put shortly: as §3
Another test relates to EOL1. The test is described as follows: Antiproliferative activity against human EOL-1 cells after 72 hrs by CellTiter-Glo or CCK-8 assay. Format: functional. The settings on record: EOL1, 72 h. Put shortly: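 Cells in RPMI 1640 with 10% FBS at 37 °C, 5% CO2, seeded at 1–3 × 10^4 cells/mL with serial compound dilutions for 72 h. Viability read by CellTiter-Glo luminescence or CCK-8 absorbance (450/655 nm), normalized to DMSO control.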
Background: ATP-based viability assays read luminescence as a measure of living cells.

For test [18], the target named is Activin receptor type-2A (Homo sapiens) (UniProt P27037). The test is described as follows: Binding affinity to wild-type human ACVR2A (V171 to T499 residues) expressed in bacterial expression system assessed as residual binding level at 1 uM by Kinomescan method relative to control. The method in brief:
as §2

For test [19], the target named is Ephrin type-A receptor 6 (Homo sapiens) (UniProt Q9UF33). The test is described as follows: Binding affinity to wild-type human partial length EPHA6 (Y700 to E1046 residues) expressed in bacterial expression system assessed as residual binding level at 1 uM by Kinomescan method relative to control. Put shortly: as §3
The target of test [20] is MAP kinase-activated protein kinase 5 (Homo sapiens) (UniProt Q8IW41). The test is described as follows: Binding affinity to wild-type human partial length MAPKAPK5 (M1 to D322 residues) expressed in mammalian expression system assessed as residual binding level at 1 uM by Kinomescan method relative to control.

1 compound from ChEMBL document CHEMBL4229344 (Eur J Med Chem, 2018) can be followed below.

What is called GI50 is the concentration at which growth is held to half of that of the control. A higher GI50 goes with lower sensitivity of the cells.

Where only a bound is given, the exact number is not on record here.

Casein kinase I isoform epsilon (Homo sapiens), sequence (P49674 whole entry, looked up, the tested form may be a part, canonical isoform): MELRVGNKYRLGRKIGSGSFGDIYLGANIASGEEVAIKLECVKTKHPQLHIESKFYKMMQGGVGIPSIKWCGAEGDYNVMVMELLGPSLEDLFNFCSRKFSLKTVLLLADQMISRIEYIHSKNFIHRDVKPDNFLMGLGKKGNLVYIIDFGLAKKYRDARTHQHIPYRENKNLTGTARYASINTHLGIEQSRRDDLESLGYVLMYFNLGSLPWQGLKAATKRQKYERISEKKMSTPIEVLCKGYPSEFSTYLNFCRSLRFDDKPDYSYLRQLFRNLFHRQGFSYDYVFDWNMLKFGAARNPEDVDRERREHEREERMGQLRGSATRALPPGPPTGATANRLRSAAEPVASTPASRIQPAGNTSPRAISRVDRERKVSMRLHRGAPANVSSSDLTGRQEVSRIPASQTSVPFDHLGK
Activin receptor type-2A (Homo sapiens), sequence (P27037 whole entry, the tested form may be a part): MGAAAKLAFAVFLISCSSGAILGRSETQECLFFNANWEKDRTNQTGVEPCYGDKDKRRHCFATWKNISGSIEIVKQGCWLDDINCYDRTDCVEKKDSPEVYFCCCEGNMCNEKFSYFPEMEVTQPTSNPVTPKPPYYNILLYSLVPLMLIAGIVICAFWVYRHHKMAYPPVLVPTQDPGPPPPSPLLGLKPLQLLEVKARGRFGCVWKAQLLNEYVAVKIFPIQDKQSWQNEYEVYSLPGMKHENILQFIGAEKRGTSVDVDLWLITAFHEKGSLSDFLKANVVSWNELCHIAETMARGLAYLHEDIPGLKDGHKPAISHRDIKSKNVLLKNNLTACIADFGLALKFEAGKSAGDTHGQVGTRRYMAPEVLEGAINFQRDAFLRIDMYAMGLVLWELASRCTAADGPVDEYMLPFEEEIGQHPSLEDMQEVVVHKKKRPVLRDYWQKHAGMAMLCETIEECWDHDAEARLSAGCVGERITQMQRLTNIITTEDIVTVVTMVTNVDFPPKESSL
Citron Rho-interacting kinase (Homo sapiens), sequence (O14578 whole entry, the tested form may be a part): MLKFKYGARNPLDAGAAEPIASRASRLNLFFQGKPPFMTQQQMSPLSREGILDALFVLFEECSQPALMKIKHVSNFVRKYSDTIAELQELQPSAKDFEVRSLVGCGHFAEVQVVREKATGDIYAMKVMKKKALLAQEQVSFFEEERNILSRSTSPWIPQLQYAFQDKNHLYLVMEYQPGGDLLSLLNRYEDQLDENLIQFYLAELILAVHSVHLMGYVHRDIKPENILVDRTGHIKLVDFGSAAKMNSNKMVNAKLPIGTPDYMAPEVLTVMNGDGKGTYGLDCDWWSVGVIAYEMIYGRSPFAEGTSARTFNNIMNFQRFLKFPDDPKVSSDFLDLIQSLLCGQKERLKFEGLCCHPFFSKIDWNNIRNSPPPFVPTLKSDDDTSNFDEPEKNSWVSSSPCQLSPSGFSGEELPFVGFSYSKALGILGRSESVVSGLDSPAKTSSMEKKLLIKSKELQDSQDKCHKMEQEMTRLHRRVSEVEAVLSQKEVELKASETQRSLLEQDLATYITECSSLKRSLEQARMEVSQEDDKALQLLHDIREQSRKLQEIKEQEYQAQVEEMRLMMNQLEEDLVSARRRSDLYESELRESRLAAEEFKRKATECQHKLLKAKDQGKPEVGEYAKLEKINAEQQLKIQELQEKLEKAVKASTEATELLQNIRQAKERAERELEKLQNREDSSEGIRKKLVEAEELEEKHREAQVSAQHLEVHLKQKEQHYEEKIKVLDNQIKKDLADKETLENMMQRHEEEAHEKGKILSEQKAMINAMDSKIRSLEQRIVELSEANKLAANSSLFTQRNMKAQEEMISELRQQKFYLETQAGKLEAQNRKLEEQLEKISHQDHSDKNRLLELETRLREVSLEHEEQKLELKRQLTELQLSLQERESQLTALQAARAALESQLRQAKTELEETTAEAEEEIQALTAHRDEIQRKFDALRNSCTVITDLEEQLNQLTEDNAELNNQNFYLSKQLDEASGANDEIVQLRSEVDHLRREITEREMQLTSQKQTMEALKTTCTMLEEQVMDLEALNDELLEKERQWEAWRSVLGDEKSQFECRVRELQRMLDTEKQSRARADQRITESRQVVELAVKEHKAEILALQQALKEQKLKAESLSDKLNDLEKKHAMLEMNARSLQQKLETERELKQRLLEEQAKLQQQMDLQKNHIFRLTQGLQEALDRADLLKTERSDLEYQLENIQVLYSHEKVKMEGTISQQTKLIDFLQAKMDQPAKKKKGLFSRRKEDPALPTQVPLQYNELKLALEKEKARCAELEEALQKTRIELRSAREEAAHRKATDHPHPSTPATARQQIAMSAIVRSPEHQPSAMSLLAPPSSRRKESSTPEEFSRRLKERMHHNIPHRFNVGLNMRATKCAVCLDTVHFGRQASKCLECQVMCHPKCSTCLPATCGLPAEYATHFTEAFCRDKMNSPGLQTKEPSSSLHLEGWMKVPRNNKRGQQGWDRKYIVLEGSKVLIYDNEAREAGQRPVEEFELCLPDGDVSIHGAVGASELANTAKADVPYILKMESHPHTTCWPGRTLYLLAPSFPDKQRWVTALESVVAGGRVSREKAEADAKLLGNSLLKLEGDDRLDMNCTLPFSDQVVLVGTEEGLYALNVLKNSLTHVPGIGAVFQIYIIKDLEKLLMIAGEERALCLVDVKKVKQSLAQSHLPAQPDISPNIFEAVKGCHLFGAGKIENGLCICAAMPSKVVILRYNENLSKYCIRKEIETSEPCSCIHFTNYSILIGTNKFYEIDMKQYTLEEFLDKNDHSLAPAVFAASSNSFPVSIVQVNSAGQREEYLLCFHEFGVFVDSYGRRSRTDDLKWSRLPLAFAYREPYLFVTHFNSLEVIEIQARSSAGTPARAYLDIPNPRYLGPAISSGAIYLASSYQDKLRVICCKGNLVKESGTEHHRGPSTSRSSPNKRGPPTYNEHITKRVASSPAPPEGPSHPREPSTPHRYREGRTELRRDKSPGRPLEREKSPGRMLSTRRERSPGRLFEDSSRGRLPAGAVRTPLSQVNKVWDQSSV
Atypical kinase COQ8A, mitochondrial (Homo sapiens), sequence (Q8NI60 163-647 limits assumed): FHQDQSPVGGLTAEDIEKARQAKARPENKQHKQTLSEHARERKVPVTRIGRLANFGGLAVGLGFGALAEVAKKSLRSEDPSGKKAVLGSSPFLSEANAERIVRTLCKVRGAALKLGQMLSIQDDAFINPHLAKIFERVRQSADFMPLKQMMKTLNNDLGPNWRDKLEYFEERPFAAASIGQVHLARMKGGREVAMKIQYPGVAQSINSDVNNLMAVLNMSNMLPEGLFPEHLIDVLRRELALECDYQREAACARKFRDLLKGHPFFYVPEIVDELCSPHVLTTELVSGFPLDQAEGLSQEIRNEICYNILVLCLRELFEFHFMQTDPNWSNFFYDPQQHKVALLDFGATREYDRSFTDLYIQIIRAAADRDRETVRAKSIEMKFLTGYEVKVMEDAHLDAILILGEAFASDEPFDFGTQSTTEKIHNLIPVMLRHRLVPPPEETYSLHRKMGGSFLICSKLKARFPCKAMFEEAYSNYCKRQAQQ
Calcium/calmodulin-dependent protein kinase type 1 (Homo sapiens), sequence (Q14012 whole entry, looked up, the tested form may be a part): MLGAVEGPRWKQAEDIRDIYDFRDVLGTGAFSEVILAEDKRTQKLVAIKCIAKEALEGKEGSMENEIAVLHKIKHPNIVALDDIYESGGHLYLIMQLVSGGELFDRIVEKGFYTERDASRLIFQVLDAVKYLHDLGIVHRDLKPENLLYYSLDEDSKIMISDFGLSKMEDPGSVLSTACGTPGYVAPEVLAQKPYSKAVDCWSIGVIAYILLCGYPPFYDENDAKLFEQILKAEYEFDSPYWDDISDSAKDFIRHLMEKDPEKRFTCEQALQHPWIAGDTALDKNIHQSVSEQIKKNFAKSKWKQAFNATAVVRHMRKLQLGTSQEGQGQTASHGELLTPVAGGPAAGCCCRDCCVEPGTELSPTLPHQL
Calcium/calmodulin-dependent protein kinase kinase 2 (Homo sapiens), sequence (Q96RR4 2-588 limits assumed): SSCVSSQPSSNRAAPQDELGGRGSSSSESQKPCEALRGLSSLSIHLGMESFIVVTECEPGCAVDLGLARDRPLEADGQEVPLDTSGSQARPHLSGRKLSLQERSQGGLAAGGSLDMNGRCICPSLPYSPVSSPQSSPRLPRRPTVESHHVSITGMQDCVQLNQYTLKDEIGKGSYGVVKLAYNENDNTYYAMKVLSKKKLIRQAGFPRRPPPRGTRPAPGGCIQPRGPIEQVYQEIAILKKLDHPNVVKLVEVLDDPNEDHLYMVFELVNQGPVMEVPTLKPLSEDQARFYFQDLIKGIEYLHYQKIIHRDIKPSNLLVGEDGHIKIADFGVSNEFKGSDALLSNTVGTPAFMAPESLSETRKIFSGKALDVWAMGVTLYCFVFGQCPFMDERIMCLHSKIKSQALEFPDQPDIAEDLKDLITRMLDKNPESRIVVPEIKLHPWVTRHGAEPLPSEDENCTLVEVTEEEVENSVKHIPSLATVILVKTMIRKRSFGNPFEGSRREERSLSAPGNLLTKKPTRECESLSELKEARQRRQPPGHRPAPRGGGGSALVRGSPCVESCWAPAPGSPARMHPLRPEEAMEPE
MAP kinase-activated protein kinase 5 (Homo sapiens), sequence (Q8IW41 whole entry, the tested form may be a part): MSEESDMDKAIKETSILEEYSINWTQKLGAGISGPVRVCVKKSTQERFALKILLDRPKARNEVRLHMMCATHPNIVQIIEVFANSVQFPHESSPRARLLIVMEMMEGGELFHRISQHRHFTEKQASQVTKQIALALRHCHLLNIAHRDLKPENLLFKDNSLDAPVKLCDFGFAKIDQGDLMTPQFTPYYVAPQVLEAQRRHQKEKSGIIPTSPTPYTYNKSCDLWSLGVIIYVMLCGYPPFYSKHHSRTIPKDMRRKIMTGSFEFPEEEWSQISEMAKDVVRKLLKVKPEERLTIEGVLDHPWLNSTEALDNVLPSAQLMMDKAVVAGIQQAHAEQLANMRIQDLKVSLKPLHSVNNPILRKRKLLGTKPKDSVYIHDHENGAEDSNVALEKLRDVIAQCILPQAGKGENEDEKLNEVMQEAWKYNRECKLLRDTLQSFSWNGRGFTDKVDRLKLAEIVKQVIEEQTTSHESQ

Consider `Cc1ccc(NC(=O)c2ccc(CN(CCN(C)C)C(=O)c3cccnc3)cc2)cc1Nc1nccc(-c2cccnc2)n1`, for which the Activity in test [1] is 82%; in test [2], 100%; in test [3] it was 89%; in [4], 95%; in [5] it was 100%; in [6], 97%. For the same compound, the Activity was 100% in [7]; 94% in test [8]; 89% in test [9]; 97% in test [10]; 85% in test [11]; 87% in [12]. Also, the Activity in test [13] was determined as 100%; in [14], 81%; in test [15], 80%; in test [16] it was 86%; in [17], 91%; in [18] it was 96%. The Activity turned out to be 92% in test [19] and 100% in [20]. In addition, in the test on EOL1, the GI50 is below 1 nM.
